ChEMBL document CHEMBL3856208, “Lupane and 18α-oleanane derivatives substituted in the position 2, their cytotoxicity and influence on cancer cells” (Eur J Med Chem, 2016)

Assays:
[1] = Cytotoxicity against human BJ cells after 72 hrs by MTS assay; format: toxicity, cell-based
Outline: (§1)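 Cells seeded at 25000–35000 cells/mL, compounds from DMSO dosed at time zero as four-fold dilutions. Exposure 72 h at 37 °C, 5% CO2, with MTS added for 1–4 h and OD read at 490 nm. Survival expressed as % of mean control OD, with IC50 from dose-response curves. Run as technical duplicates in at least three biological replicates.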

[2] = Cytotoxicity against human CCRF-CEM cells after 72 hrs by MTS assay; format: functional, cell-based; outline: as §1
[3] = Cytotoxicity against human A549 cells after 72 hrs by MTS assay; format: functional, cell-based; conditions: A549, 72 h; outline: as §1
[4] = Therapeutic index, ratio of IC50 for human MRC5 cells to IC50 for human CCRF-CEM cells; format: cell-based; conditions: MRC5 cells versus CCRF-CEM cells, read-out: Ratio IC50
[5] = Cytotoxicity against human MRC5 cells after 72 hrs by MTS assay; format: toxicity, cell-based; outline: as §1
[6] = Cytotoxicity against human CEM/DNR cells after 72 hrs by MTS assay; format: functional, cell-based; outline: as §1
[7] = Therapeutic index, ratio of IC50 for human BJ cells to IC50 for human CCRF-CEM cells; format: cell-based; conditions: BJ cells versus CCRF-CEM cells, read-out: Ratio IC50
[8] = Cytotoxicity against p53 deficient human HCT116 cells after 72 hrs by MTS assay; format: functional, cell-based; conditions: HCT-116, 72 h; outline: as §1
[9] = Cytotoxicity against human U2OS cells after 72 hrs by MTS assay; format: functional, cell-based; outline: as §1
[10] = Cytotoxicity against human K562-TAX cells after 72 hrs by MTS assay; format: functional, cell-based; outline: as §1
[11] = Cytotoxicity against human K562 cells after 72 hrs by MTS assay; format: functional, cell-based; conditions: K562, 72 h; outline: as §1
[12] = Cytotoxicity against human HCT116 cells after 72 hrs by MTS assay; format: functional, cell-based; conditions: HCT-116, 72 h; outline: as §1

CC1(C)CC[C@]23CC[C@]4(C)[C@H](CC[C@@H]5[C@@]6(C)C=C(O)C(=O)C(C)(C)[C@@H]6CC[C@]54C)[C@H]2[C@H]1OC3
IC50 at 72 h [1]: > 50 µM
IC50 [2]: 13 to 13.1 µM
IC50 [3]: > 50 µM
selectivity ratio [4]: > 2.9
IC50 at 72 h [5]: 25.4 µM
IC50 [6]: > 50 µM
selectivity ratio [7]: > 2.9
IC50 [8]: 33.4 µM
IC50 [9]: 45.8 µM
IC50 [10]: 45.3 µM
IC50 [11]: 16.9 µM
IC50 [12]: 41.6 µM

CC1(C)CC[C@]23CC[C@]4(C)[C@H](CC[C@@H]5[C@@]6(C)CC([N+](=O)[O-])=C(O)C(C)(C)[C@@H]6CC[C@]54C)[C@H]2[C@H]1OC3
IC50 [2]: > 50 µM

CC(C)[C@@H]1CC[C@]2(C(=O)O)CC[C@]3(C)[C@H](CC[C@@H]4[C@@]5(C)CC([N+](=O)[O-])([N+](=O)[O-])C(=O)C(C)(C)[C@@H]5CC[C@]43C)[C@@H]12
IC50 at 72 h [1]: > 50 µM
IC50 [2]: 28.6 to 29 µM
IC50 [3]: > 50 µM
selectivity ratio [4]: > 1.7
IC50 at 72 h [5]: > 50 µM
IC50 [6]: 46.6 µM
selectivity ratio [7]: > 1.7
IC50 [8]: > 50 µM
IC50 [9]: > 50 µM
IC50 [10]: 29.9 µM
IC50 [11]: > 50 µM
IC50 [12]: > 50 µM

COC(=O)[C@]12CC[C@@H](C(C)C)[C@@H]1[C@H]1CC[C@@H]3[C@@]4(C)CC(S)C(=O)C(C)(C)[C@@H]4CC[C@@]3(C)[C@]1(C)CC2 (stereo partly drawn)
IC50 at 72 h [1]: > 50 µM
IC50 [2]: 40 to 45.3 µM
IC50 [3]: > 50 µM
selectivity ratio [4]: > 1.1
IC50 at 72 h [5]: > 50 µM
IC50 [6]: > 50 µM
selectivity ratio [7]: > 1.1
IC50 [8]: > 50 µM
IC50 [9]: > 50 µM
IC50 [10]: > 50 µM
IC50 [11]: > 50 µM
IC50 [12]: > 50 µM

CC1(C)CC[C@]23CC[C@]4(C)[C@H](CC[C@@H]5[C@@]6(C)C[C@@H](NC(=O)CCC(=O)O)[C@H](O)C(C)(C)[C@@H]6CC[C@]54C)[C@H]2[C@H]1OC3
IC50 [2]: > 50 µM

CC(C)[C@@H]1CC[C@]2(C(=O)O)CC[C@]3(C)[C@H](CC[C@@H]4[C@@]5(C)CC(N=[N+]=[N-])C(=O)C(C)(C)[C@@H]5CC[C@]43C)[C@@H]12 (stereo partly drawn)
IC50 at 72 h [1]: > 50 µM
IC50 [2]: 17 to 17.5 µM
IC50 [3]: 25.7 µM
selectivity ratio [4]: > 2.9
IC50 at 72 h [5]: > 50 µM
IC50 [6]: 16 µM
selectivity ratio [7]: > 2.9
IC50 [8]: > 50 µM
IC50 [9]: 48.9 µM
IC50 [10]: 10.6 µM
IC50 [11]: 14.2 µM
IC50 [12]: > 50 µM

CC(C)[C@@H]1CC[C@]2(C(=O)O)CC[C@]3(C)[C@H](CC[C@@H]4[C@@]5(C)C=C(O)C(=O)C(C)(C)[C@@H]5CC[C@]43C)[C@@H]12
IC50 [2]: 6 µM

CC1(C)CC[C@]23CC[C@]4(C)[C@H](CC[C@@H]5[C@@]6(C)CC[C@H](O)C(C)(C)[C@@H]6CC[C@]54C)[C@H]2[C@H]1OC3 [ALLOBETULIN]
IC50 [2]: > 50 µM

CC(=O)N[C@@H]1C[C@]2(C)[C@H]3CC[C@@H]4[C@H]5[C@H]6OC[C@@]5(CCC6(C)C)CC[C@@]4(C)[C@]3(C)CC[C@H]2C(C)(C)[C@H]1OC(C)=O
IC50 [2]: > 50 µM

CC1(C)CC[C@]23CC[C@]4(C)[C@H](CC[C@@H]5[C@@]6(C)C[C@@H](N=[N+]=[N-])[C@H](O)C(C)(C)[C@@H]6CC[C@]54C)[C@H]2[C@H]1OC3
IC50 [2]: > 50 µM

CC1(C)CC[C@]23CC[C@]4(C)[C@H](CC[C@@H]5[C@@]6(C)CC7=C(OCCS7)C(C)(C)[C@@H]6CC[C@]54C)[C@H]2[C@H]1OC3
IC50 [2]: > 50 µM

CC1(C)CC[C@]23CC[C@]4(C)[C@H](CC[C@@H]5[C@@]6(C)CC(N=[N+]=[N-])C(=O)C(C)(C)[C@@H]6CC[C@]54C)[C@H]2[C@H]1OC3 (stereo partly drawn)
IC50 [2]: > 50 µM

CC(C)[C@@H]1CC[C@]2(C(=O)O)CC[C@]3(C)[C@H](CC[C@@H]4[C@@]5(C)C=C(N)C(=O)C(C)(C)[C@@H]5CC[C@]43C)[C@@H]12
IC50 at 72 h [1]: > 50 µM
IC50 [2]: 26.6 to 27 µM
IC50 [3]: > 50 µM
selectivity ratio [4]: > 1.9
IC50 at 72 h [5]: > 50 µM
IC50 [6]: 33.9 µM
selectivity ratio [7]: > 1.9
IC50 [8]: > 50 µM
IC50 [9]: > 50 µM
IC50 [10]: 20.1 µM
IC50 [11]: > 50 µM
IC50 [12]: > 50 µM

CC(=O)NC1C[C@]2(C)[C@H]3CC[C@@H]4[C@H]5[C@H]6OC[C@@]5(CCC6(C)C)CC[C@@]4(C)[C@]3(C)CC[C@H]2C(C)(C)C1=O (stereo partly drawn)
IC50 at 72 h [1]: > 50 µM
IC50 [2]: 32 to 32.2 µM
IC50 [3]: > 50 µM
selectivity ratio [4]: > 1.1
IC50 at 72 h [5]: 21.6 µM
IC50 [6]: > 50 µM
selectivity ratio [7]: > 1.1
IC50 [8]: 38.7 µM
IC50 [9]: > 50 µM
IC50 [10]: > 50 µM
IC50 [11]: 32.4 µM
IC50 [12]: 42.9 µM

C=C(C)[C@@H]1CC[C@]2(C(=O)O)CC[C@]3(C)[C@H](CC[C@@H]4[C@@]5(C)CCC(=O)C(C)(C)[C@@H]5CC[C@]43C)[C@@H]12 [BETUNOLIC ACID]
IC50 [2]: 14 µM

CC(=O)NC1=C[C@]2(C)[C@H]3CC[C@@H]4[C@H]5[C@H]6OC[C@@]5(CCC6(C)C)CC[C@@]4(C)[C@]3(C)CC[C@H]2C(C)(C)C1=O
IC50 at 72 h [1]: > 50 µM
IC50 [2]: 29.9 to 30 µM
IC50 [3]: > 50 µM
selectivity ratio [4]: > 1.7
IC50 at 72 h [5]: > 50 µM
IC50 [6]: 35.3 µM
selectivity ratio [7]: > 1.7
IC50 [8]: > 50 µM
IC50 [9]: > 50 µM
IC50 [10]: 30.5 µM
IC50 [11]: 37.9 µM
IC50 [12]: > 50 µM

CC(C)[C@@H]1CC[C@]2(C(=O)O)CC[C@]3(C)[C@H](CC[C@@H]4[C@@]5(C)CC([N+](=O)[O-])=C(O)C(C)(C)[C@@H]5CC[C@]43C)[C@@H]12
IC50 at 72 h [1]: > 50 µM
IC50 [2]: 31.8 to 32 µM
IC50 [3]: 31.3 µM
selectivity ratio [4]: > 1.6
IC50 at 72 h [5]: > 50 µM
IC50 [6]: 36.1 µM
selectivity ratio [7]: > 1.6
IC50 [8]: > 50 µM
IC50 [9]: > 50 µM
IC50 [10]: 20.6 µM
IC50 [11]: 10.1 µM
IC50 [12]: > 50 µM

CC1(C)CC[C@]23CC[C@]4(C)[C@H](CC[C@@H]5[C@@]6(C)C[C@H](NC(=O)CCC(=O)O)[C@H](O)C(C)(C)[C@@H]6CC[C@]54C)[C@H]2[C@H]1OC3
IC50 [2]: > 50 µM

CC(C)[C@@H]1CC[C@]2(C(=O)O)CC[C@]3(C)[C@H](CC[C@@H]4[C@@]5(C)CCC(=O)C(C)(C)[C@@H]5CC[C@]43C)[C@@H]12 [DIHYDROBETULONIC ACID]
IC50 [2]: 4 µM

CC1(C)CC[C@]23CC[C@]4(C)[C@H](CC[C@@H]5[C@@]6(C)CC([N+](=O)[O-])([N+](=O)[O-])C(=O)C(C)(C)[C@@H]6CC[C@]54C)[C@H]2[C@H]1OC3
IC50 [2]: > 50 µM

CC(=O)N[C@H]1C[C@]2(C)[C@H]3CC[C@@H]4[C@H]5[C@H]6OC[C@@]5(CCC6(C)C)CC[C@@]4(C)[C@]3(C)CC[C@H]2C(C)(C)[C@H]1OC(C)=O
IC50 [2]: > 50 µM

CC1(C)CC[C@]23CC[C@]4(C)[C@H](CC[C@@H]5[C@@]6(C)C=C(NC7=C[C@]8(C)[C@H]9CC[C@@H]%10[C@@H]%11[C@H]%12OC[C@@]%11(CCC%12(C)C)CC[C@@]%10(C)[C@]9(C)CC[C@H]8C(C)(C)C7=O)C(=O)C(C)(C)[C@@H]6CC[C@]54C)[C@H]2[C@H]1OC3
IC50 [2]: > 50 µM

CC1(C)CC[C@]23CC[C@]4(C)[C@H](CC[C@@H]5[C@@]6(C)CC(Br)C(=O)C(C)(C)[C@@H]6CC[C@]54C)[C@H]2[C@H]1OC3 (stereo partly drawn)
IC50 [2]: > 50 µM

CC(C)[C@@H]1CC[C@]2(C(=O)O)CC[C@]3(C)[C@H](CC[C@@H]4[C@@]5(C)CC(Br)C(=O)C(C)(C)[C@@H]5CC[C@]43C)[C@@H]12 (stereo partly drawn)
IC50 [2]: 2 µM

CC1(C)CC[C@]23CC[C@]4(C)[C@H](CC[C@@H]5[C@@]6(C)C=C(N)C(=O)C(C)(C)[C@@H]6CC[C@]54C)[C@H]2[C@H]1OC3
IC50 [2]: > 50 µM

CC1(C)CC[C@]23CC[C@]4(C)[C@H](CC[C@@H]5[C@@]6(C)CCC(=O)C(C)(C)[C@@H]6CC[C@]54C)[C@H]2[C@H]1OC3
IC50 [2]: > 50 µM

C=C(C)[C@@H]1CC[C@]2(CO)CC[C@]3(C)[C@H](CC[C@@H]4[C@@]5(C)CC[C@H](O)C(C)(C)[C@@H]5CC[C@]43C)[C@@H]12 [BETULIN]
IC50 [2]: > 50 µM

COC(=O)CCC(=O)N[C@@H]1C[C@]2(C)[C@H]3CC[C@@H]4[C@H]5[C@H]6OC[C@@]5(CCC6(C)C)CC[C@@]4(C)[C@]3(C)CC[C@H]2C(C)(C)[C@H]1O
IC50 [2]: > 50 µM

CC1(C)CC[C@]23CC[C@]4(C)[C@H](CC[C@@H]5[C@@]6(C)C[C@H](N=[N+]=[N-])[C@H](O)C(C)(C)[C@@H]6CC[C@]54C)[C@H]2[C@H]1OC3
IC50 [2]: > 50 µM

COC(=O)CCC(=O)N[C@H]1C[C@]2(C)[C@H]3CC[C@@H]4[C@H]5[C@H]6OC[C@@]5(CCC6(C)C)CC[C@@]4(C)[C@]3(C)CC[C@H]2C(C)(C)[C@H]1O
IC50 [2]: > 50 µM
